In brackets after ≈: the same amount, converted by molar mass. Activity calls are given as the source filed them. The rule behind the calls is not given here.
Legend:
Staphylococcus aureus [1] = experiment: AUBKC (0 to 48 hrs) in methicillin-resistant Staphylococcus aureus 33922 infected in in vitro pharmacokinetic model at 750 mg, iv every 8 hrs using 10^6 CFU/ml inoculum; format: functional
Summary of the method: (§1)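 Single-compartment dilutional in vitro PK model at 37°C in 10% Mueller-Hinton broth, stirred, flow 132 ml/h. […] Inoculum 10^6 CFU/ml added 45 min before dosing, or 10^8 CFU/ml run overnight. Viable counts with β-lactamase neutralisation. AUBKC by log-linear trapezoidal rule, at least triplicate.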

Staphylococcus aureus [2] = experiment: Antibacterial activity against methicillin-resistant Staphylococcus aureus 33820 in in vitro pharmacokinetic model assessed as viable count at 6 times of MIC; format: functional
Summary of the method: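 Population analysis before drug exposure (time 0). Model samples were plated on nutrient agar without drug and with tomopenem at 2×, 4× and 6× MIC (10% MHB MIC), and growth was recorded as log CFU/ml. Detection limit 2 log10.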

Staphylococcus aureus [3] = experiment: Antibacterial activity against methicillin-resistant Staphylococcus aureus 33922 assessed as viable count at 2 times of MIC after 24 hrs using 10^6 CFU/ml inoculum; format: functional, organism-based
Staphylococcus aureus [4] = experiment: T>MIC for static effect in methicillin-resistant Staphylococcus aureus 33815 in in vitro pharmacokinetic model after 24 hrs using 10^6 CFU/ml inoculum; format: functional
Staphylococcus aureus [5] = experiment: Antibacterial activity against methicillin-sensitive Staphylococcus aureus; format: functional
Staphylococcus aureus [6] = experiment: Antibacterial activity against methicillin-resistant Staphylococcus aureus 33815 infected in in vitro pharmacokinetic model assessed as reduction in viable count at 750 mg, iv every 8 hrs measured after 24 hrs using 10^6 CFU/ml inoculum; format: functional
Summary of the method: (§2)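 Single-compartment dilutional in vitro PK model, 37°C, stirred, in 10% Mueller-Hinton broth. […] Inoculum 10^6 CFU/ml from a 24-h plate culture was added 45 min before dosing. Viable counts by spiral plating on nutrient agar with β-lactamase neutralization. Log change was taken from time 0; detection limit 10^2 CFU/ml; at least triplicate.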

Staphylococcus aureus [7] = experiment: Antibacterial activity against methicillin-resistant Staphylococcus aureus 33829 infected in in vitro pharmacokinetic model assessed as reduction in viable count at 1500 mg, iv every 8 hrs measured after 24 hrs using 10^6 CFU/ml inoculum; format: functional
Summary of the method: (§3)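 Single-compartment dilutional in vitro PK model, 10% Mueller-Hinton broth, 37°C, stirred, dilution 132 ml/h. […] Inoculum 10^6 CFU/ml (added 45 min pre-dose) or 10^8 CFU/ml (run overnight). Viable counts by spiral plating, beta-lactamase neutralization, detection limit 10^2 CFU/ml. At least triplicate.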

Staphylococcus aureus [8] = experiment: AUBKC (0 to 24 hrs) in methicillin-resistant Staphylococcus aureus 33815 infected in in vitro pharmacokinetic model at 1500 mg, iv every 8 hrs using 10^8 CFU/ml inoculum; format: functional; summary of the method: as §1
Staphylococcus aureus [9] = experiment: T>MIC for 2-log drop in count in methicillin-resistant Staphylococcus aureus 33815 in in vitro pharmacokinetic model after 24 hrs using 10^6 CFU/ml inoculum; format: functional
Staphylococcus aureus [10] = experiment: Antibacterial activity against methicillin-resistant Staphylococcus aureus 33829 in in vitro pharmacokinetic model assessed as viable count at 2 times of MIC; format: functional
Summary of the method: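 Preexposure population analysis: time-zero model samples plated on nutrient agar without drug and with drug at multiples of the 10% broth MIC. Growth reported as log CFU/ml, detection limit 2 log10.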

Staphylococcus aureus [11] = experiment: Antibacterial activity against methicillin-sensitive Staphylococcus aureus 5956 by 10% MH broth method; format: functional
Summary of the method: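 Broth dilution per CLSI, but in 10% Mueller-Hinton broth using nondoubling dilutions.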

Staphylococcus aureus [12] = experiment: Antibacterial activity against methicillin-resistant Staphylococcus aureus 33827 infected in in vitro pharmacokinetic model assessed as reduction in viable count at 750 mg, iv every 8 hrs measured after 24 hrs using 10^6 CFU/ml inoculum; format: functional; summary of the method: as §3
Staphylococcus aureus [13] = experiment: Antibacterial activity against methicillin-resistant Staphylococcus aureus 33829 by broth dilution method; format: functional
Summary of the method: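 MIC by CLSI broth dilution, or by broth dilution in 10% Mueller-Hinton broth at nondoubling dilutions.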

Staphylococcus aureus [14] = experiment: AUBKC (0 to 48 hrs) in methicillin-resistant Staphylococcus aureus 33829 infected in in vitro pharmacokinetic model at 750 mg, iv every 8 hrs using 10^6 CFU/ml inoculum; format: functional; summary of the method: as §1
Staphylococcus aureus [15] = experiment: T>MIC for 1-log drop in count in methicillin-resistant Staphylococcus aureus 33820 in in vitro pharmacokinetic model after 24 hrs using 10^6 CFU/ml inoculum; format: functional
Staphylococcus aureus [16] = experiment: Antibacterial activity against methicillin-resistant Staphylococcus aureus 33922 by broth dilution method; format: functional
Staphylococcus aureus [17] = experiment: Antibacterial activity against methicillin-sensitive Staphylococcus aureus 5956 by broth dilution method; format: functional
Staphylococcus aureus [18] = experiment: Antibacterial activity against methicillin-resistant Staphylococcus aureus 33922 infected in in vitro pharmacokinetic model assessed as reduction in viable count at 1500 mg, iv every 8 hrs measured after 24 hrs using 10^8 CFU/ml inoculum; format: functional
Staphylococcus aureus [19] = experiment: Antibacterial activity against methicillin-resistant Staphylococcus aureus 33820 infected in in vitro pharmacokinetic model assessed as time required to 99% killing at 750 mg, iv every 8 hrs using 10^6 CFU/ml inoculum; format: functional
Staphylococcus aureus [20] = experiment: Antibacterial activity against methicillin-resistant Staphylococcus aureus 33921 infected in in vitro pharmacokinetic model assessed as reduction in viable count at 1500 mg, iv every 8 hrs measured after 24 hrs using 10^6 CFU/ml inoculum; format: functional; summary of the method: as §3
Staphylococcus aureus [21] = experiment: Antibacterial activity against methicillin-resistant Staphylococcus aureus 33922 infected in in vitro pharmacokinetic model assessed as reduction in viable count at 1500 mg, iv every 8 hrs measured after 36 hrs using 10^8 CFU/ml inoculum; format: functional
Staphylococcus aureus [22] = experiment: AUBKC (0 to 48 hrs) in methicillin-resistant Staphylococcus aureus 33921 infected in in vitro pharmacokinetic model at 1500 mg, iv every 8 hrs using 10^6 CFU/ml inoculum; format: functional; summary of the method: as §1
Staphylococcus aureus [23] = experiment: Antibacterial activity against methicillin-resistant Staphylococcus aureus 33829 assessed as viable count at 4 times of MIC after 48 hrs using 10^6 CFU/ml inoculum; format: functional, organism-based
Staphylococcus aureus [24] = experiment: T>MIC for 2-log drop in count in methicillin-sensitive Staphylococcus aureus 5956 in in vitro pharmacokinetic model after 24 hrs using 10^6 CFU/ml inoculum; format: functional
Staphylococcus aureus [25] = experiment: Antibacterial activity against methicillin-resistant Staphylococcus aureus 33820 infected in in vitro pharmacokinetic model assessed as reduction in viable count at 1500 mg, iv every 8 hrs measured after 12 hrs using 10^6 CFU/ml inoculum; format: functional; summary of the method: as §2
Staphylococcus aureus [26] = experiment: T>MIC in methicillin-resistant Staphylococcus aureus 33820 infected in vitro pharmacokinetic model at 1500 mg, iv every 8 hrs; format: functional
Staphylococcus aureus [27] = experiment: Antibacterial activity against methicillin-resistant Staphylococcus aureus 33922 by 10% MH broth method; format: functional
Staphylococcus aureus [28] = experiment: Antibacterial activity against methicillin-resistant Staphylococcus aureus 33815 by 10% MH broth method; format: functional
Summary of the method: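 Broth dilution MIC per CLSI but in 10% Mueller-Hinton broth, using nondoubling dilutions.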

Staphylococcus aureus [29] = experiment: Antibacterial activity against methicillin-resistant Staphylococcus aureus 33922 assessed as viable count at 4 times of MIC after 24 hrs using 10^6 CFU/ml inoculum; format: functional, organism-based

## C[C@@H](O)[C@H]1C(=O)N2C(C(=O)O)=C(S[C@H]3C[C@@H](C(=O)N4CC[C@H](NC(=O)CNC(=N)N)C4)N(C)C3)[C@H](C)[C@H]12 [TOMOPENEM]
Staphylococcus aureus [1]
  AUBC: 27.7 log10CFU/ml.hr
Staphylococcus aureus [2]
  log10CFU/ml: <2
Staphylococcus aureus [3]
  Activity: inactive
Staphylococcus aureus [4]
  fT>MIC: 5.3%
Staphylococcus aureus [5]
  MIC50: 0.12 µg/mL (≈ 0.223 µM)
  MIC90: 0.12 µg/mL (≈ 0.223 µM)
Staphylococcus aureus [6]
  log10CFU/ml: 4.2
Staphylococcus aureus [7]
  log10CFU/ml: 4.2
Staphylococcus aureus [8]
  AUBC: 103.5 log10CFU/ml.hr
Staphylococcus aureus [9]
  fT>MIC: 12.5%
Staphylococcus aureus [10]
  log10CFU/ml: 5.8
Staphylococcus aureus [11]
  MIC: 0.04 µg/mL (≈ 0.0744 µM)
Staphylococcus aureus [12]
  log10CFU/ml: 3.6
Staphylococcus aureus [13]
  MIC: 2 µg/mL (≈ 3.72 µM)
Staphylococcus aureus [14]
  AUBC: 25 log10CFU/ml.hr
Staphylococcus aureus [15]
  fT>MIC: 9.9%
Staphylococcus aureus [16]
  MIC: 0.5 µg/mL (≈ 0.93 µM)
Staphylococcus aureus [17]
  MIC: 0.06 µg/mL (≈ 0.112 µM)
Staphylococcus aureus [18]
  log10CFU/ml: 5
Staphylococcus aureus [19]
  Time: 7 h
Staphylococcus aureus [20]
  log10CFU/ml: 4.2
Staphylococcus aureus [21]
  log10CFU/ml: 5.2
Staphylococcus aureus [22]
  AUBC: 38.1 log10CFU/ml.hr
Staphylococcus aureus [23]
  Activity: Active
Staphylococcus aureus [24]
  fT>MIC: 8.7%
Staphylococcus aureus [25]
  log10CFU/ml: 4.2
Staphylococcus aureus [26]
  fT>MIC: 98%
Staphylococcus aureus [27]
  MIC: 0.25 µg/mL (≈ 0.465 µM)
Staphylococcus aureus [28]
  MIC: 6 µg/mL (≈ 11.2 µM)
Staphylococcus aureus [29]
  Activity: inactive

Reference: ChEMBL document CHEMBL1255300, “Pharmacodynamics of the antibacterial effect and emergence of resistance to tomopenem, formerly RO4908463/CS-023, in an in vitro pharmacokinetic model of Staphylococcus aureus infection” (Antimicrob Agents Chemother, 2008)
